Reference: PMC7606181 (Acta Pharmaceutica Sinica. B, 2019)
Blank lines part the entries; values can stand above or below the compound they belong to.

Assays:
[1] = system: platelets adhering to 4T1 cells; assay: Interaction of tumor cells with platelets; assay type: cell-based, mouse; conditions: LMWH-equivalent 80 μg/mL, compared with PBS group
How it was run: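 4T1 cells at about 80% confluency were pre-incubated 20 min with test agents or PBS (LMWH-equivalent 80 μg/mL). Washed platelets from fresh blood were labelled with 5 μmol/L calcein AM, added, and co-cultured 2 h. After washing, cells were lysed in DMSO and fluorescence read at Ex 490 / Em 515 nm.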

[2] = Content of GEM; assay type: physicochemical; conditions: toluidine blue spectrophotometry
How it was run: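 LMWH content: samples at 40 μg/mL were mixed with 0.005% toluidine blue in PBS (pH 7.4) and shaken 30 s. Hexane was added and shaken 1 min, and the aqueous layer was read at 630 nm. GEM content: acid/CuCl2 hydrolysis at 70 °C for 12 h, then filtration and C18 HPLC. Mobile phase was ammonium acetate pH 5.7/methanol 90:10 at 1 mL/min, UV 268 nm.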

[3] = system: 4T1 cells; assay: Cytotoxicity MTT assay; assay type: cell-based, mouse
[4] = system: MMP-9; assay: Detection of MMP-9 by Western blot in 4T1 cells; assay type: cell-based, mouse; conditions: 24 h, LT 100 μg/mL, LMWH 60 μg/mL
How it was run: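 4T1 cells at about 60% confluency were exposed for 24 h to fresh medium containing test agents or PBS. Lysates were centrifuged at 15,700×g, 4 °C, 15 min. Supernatant proteins were run on 6% SDS-PAGE and blotted to PVDF. Blots were probed with MMP-9 antibody and HRP-labelled anti-goat secondary, then imaged.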

[5] = system: 4T1 cells; assay: Scratch healing assay; assay type: cell-based, mouse; conditions: 12 h
How it was run: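 4T1 monolayers at about 90% confluence were scratched in a straight line and rinsed with PBS. They were then incubated 12 h in medium with PBS or test agents (GEM-equivalent 0.1 μg/mL). Images were taken at 0 and 12 h, and healing rate was calculated by image analysis.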

[6] = Pharmacokinetic assay; assay type: in vivo, BALB/c mice
[7] = Hematological analysis and serum biochemical analysis; assay type: in vivo, BALB/c mice; conditions: mice, i.v., GEM-equivalent 4 mg/kg, 5 times
How it was run: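 Mice were split into 4 groups (n = 3): PBS or test preparations i.v. at GEM-equivalent 4 mg/kg, every 2 days for 5 doses. After treatment, blood was taken for haematology and serum for biochemistry.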

[8] = HE staining of major organs; assay type: in vivo, BALB/c mice; conditions: after treatment, compared with PBS group
[9] = system: MMP-9; conditions: cited from earlier work
[10] = system: red blood cell (RBC) suspension from mouse; assay: Hemolysis assay; assay type: cell-based; conditions: 0.3% Triton
[11] = Long-term stability in water at 4 °C; assay type: physicochemical
How it was run: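 Micelle solutions at 0.5 mg/mL in water were stored at 4 °C, alongside a TPGS-stabilised prodrug formulation as control. Appearance and particle size were recorded until precipitation appeared.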

[12] = system: 4T1 solid tumor; assay: In vivo anti-tumor assay, 4T1 solid tumor model; set-up: species or system BALB/c mice; conditions: day 18
How it was run: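 Female BALB/c mice received 1 × 10^6 4T1 cells in the mammary pad. From day 5 they were grouped (n = 6) and dosed via tail vein with PBS or test preparations. Doses were GEM-equivalent 4 mg/kg and LMWH-equivalent 18.4 mg/kg, every 2 days for 5 doses. On day 18, tumours and major organs were taken for H&E staining.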

[13] = Tail bleeding assay; assay type: in vivo, BALB/c mice; conditions: mice, i.v., LMWH-equivalent 20 mg/kg, 30 min after injection, versus PBS
How it was run: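 Mice were split into 3 groups (n = 3): PBS or test agents i.v. at LMWH-equivalent 20 mg/kg. At 30 min, 3 mm of tail tip was cut and the tail immersed in PBS at 37 °C. The endpoint was time to complete cessation of bleeding.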

[14] = system: 4T1 tumor-bearing mice; assay: In vivo tumor-targeting assay and biodistribution; set-up: species or system BALB/c mice; conditions: i.v.
How it was run: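 Female BALB/c mice (about 5 weeks) carried mammary-pad 4T1 tumours (1 × 10^6 cells) and were used on day 10. Groups (n = 9) got PBS, DiD-loaded micelles or free DiD in propylene glycol/PBS 1:1, at 20 μg DiD per mouse via tail vein. Whole-body imaging at 1–24 h; ex vivo organ imaging at 4, 8 and 24 h (3 per point); confocal of 24 h tumour sections.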

[15] = female, BALB/c, mouse, plasma, iv, 4 mg/kg

Compound: LMWH-TOS [LT]
- number of adhesive platelets on tumor cells [1]: significantly decreased
- content of LMWH [2]: 47%
- cell viability ([3]; up to 250 μg/mL): almost did not affect cell viability
- MMP-9 secreted by 4T1 cells [4]: significantly inhibited

- clearance [6, 15]: 5.67 mL/min/kg
- half-life [6, 15]: 36.9 ± 2.22 min
- V1 ([6]; mice, i.v., GEM-equivalent 4 mg/kg, plasma GEM): 0.027 ± 0.015 L/kg
- levels of CK (creatine kinase) in serum [7]: increased
- number of white blood cells (WBC) and neutrophilic granulocyte (Gran) ([7]; compared with PBS group): decrease
Compound: Nc1ccn([C@@H]2O[C@H](CO)[C@@H](O)C2(F)F)c(=O)n1 [GEM, Gemcitabine]
- scratch healing rate (in words, versus PBS) [5]: healing rates decreased
- cytotoxicity ([3]; MTT, 48 h): concentration-dependent cytotoxicity
- relative cytotoxicity ([3]; concentration of GEM more than 0.037 μg/mL): more cytotoxic than GLT
- HE staining of other organs [8]: myocardial rupture and glomerular effusion

Compound: Cc1c(C)c2c(c(C)c1OC(=O)CCC(=O)O)CC[C@@](C)(CCC[C@H](C)CCC[C@H](C)CCCC(C)C)O2 [TOS, D-α-tocopherol succinate]
- secretion of MMP-9 in B16F10 cells [9]: inhibited

Compound: Triton
- erythrocyte lysis (positive control) [10]: complete cell lysis

- long-term stability (appearance, particle size) [11]: aggregated to form precipitates in 6 h
Compound: Cc1c(C)c2c(c(C)c1OC(=O)CCC(=O)Nc1ccn(C3OC(CO)C(O)C3(F)F)c(=O)n1)CCC(C)(CCCC(C)CCCC(C)CCCC(C)C)O2 (stereo not shown) [GT, GEM-TOS]

Compound: low-molecular-weight heparin [LMWH]
- scratch healing rate (in words, versus PBS) [5]: healing rates decreased
- number of adhesive platelets on tumor cells [1]: significantly decreased
- MMP-9 secreted by 4T1 cells [4]: did not have obvious effect
- HE staining of tumor [12]: retained their complete microstructures
- bleeding time [13]: no significant difference

- main site of signal [14]: mainly showed in liver
Compound: CCCCCCCCCCCCCCCCCCN1C(=CC=CC=CC2=[N+](CCCCCCCCCCCCCCCCCC)c3ccccc3C2(C)C)C(C)(C)c2ccccc21 [free DiD, 1,1′-dioctadecyl-3,3,3′,3′-tetramethylindodicarbocyanine]
